Reference: ChEMBL document CHEMBL1153526, “Design, synthesis, and pharmacological activities of dynorphin A analogues cyclized by ring-closing metathesis” (J Med Chem, 2009)

Molecular target: Kappa-type opioid receptor (Rattus norvegicus) (UniProt P34975)
Assay: Agonist activity at rat cloned kappa opioid receptor expressed in CHO cells assessed as inhibition of forskolin-induced cAMP production by scintillation counting relative to Dyn A-(1-13)NH2
Format: functional, cell-based
Conditions: concentration not given here
How it was run: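 CHO cells stably expressing cloned rat κ receptor, washed in F12 and labelled 4 h with [3H]adenine. Then 40 min at 37 °C with 50 μM forskolin, peptidase inhibitors (bestatin, captopril, L-leucyl-L-leucine) and peptide at 0.1–10,000 nM in 10-fold steps. [3H]cAMP isolated on cation exchange resin and alumina, [14C]cAMP added for recovery, scintillation counted. Efficacy relative to Dyn A-(1-13)NH2. Mean ± SEM, ≥3 assays.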

Sequence of Kappa-type opioid receptor (Rattus norvegicus) (P34975 whole entry): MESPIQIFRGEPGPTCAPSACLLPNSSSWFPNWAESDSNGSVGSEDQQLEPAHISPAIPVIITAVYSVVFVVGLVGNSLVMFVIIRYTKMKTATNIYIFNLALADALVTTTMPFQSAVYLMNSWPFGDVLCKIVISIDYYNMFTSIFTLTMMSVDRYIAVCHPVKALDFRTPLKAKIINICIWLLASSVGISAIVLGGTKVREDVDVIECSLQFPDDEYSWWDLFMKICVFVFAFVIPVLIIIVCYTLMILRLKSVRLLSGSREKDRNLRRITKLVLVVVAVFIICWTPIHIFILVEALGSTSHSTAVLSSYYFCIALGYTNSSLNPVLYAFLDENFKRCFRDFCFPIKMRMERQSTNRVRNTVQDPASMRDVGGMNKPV

| SMILES | inhibition [%] |
| --- | --- |
| N=C(N)NCCC[C@@H]1NC(=O)[C@@H](NC(=O)[C@H](Cc2ccccc2)NC(=O)CNC(=O)CNC(=O)[C@@H](N)Cc2ccc(O)cc2)C/C=C\C[C@@H](C(=O)N[C@@H](CCCNC(=N)N)C(=O)N2CCC[C@H]2C(=O)N[C@@H](CCCCN)C(N)=O)NC(=O)[C@H](CCCNC(=N)N)NC1=O | 110 |
| CC[C@H](C)[C@H](NC(=O)[C@H](CCCN=C(N)N)NC(=O)[C@H](CCCN=C(N)N)NC(=O)[C@H](CC(C)C)NC(=O)[C@H](Cc1ccccc1)NC(=O)CNC(=O)CNC(=O)[C@@H](N)Cc1ccc(O)cc1)C(=O)N[C@@H](CCCN=C(N)N)C(=O)N1CCC[C@H]1C(=O)N[C@@H](CCCCN)C(N)=O | 100 |
